Measurements reported in article PMC3415686 (Bioorganic & medicinal chemistry letters, 2012).
Each block holds one compound with its values, some of them ahead of it.

Assays:
panel of 353 kinases = assay: KINOMEscan kinase selectivity profiling; assay type: binding; conditions: 10 μM
In short: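 KINOMEscan competition binding screen with the test compound at 10 μM against 353 kinases. Hits were kinases with an Ambit score below 10% of the DMSO control. S(10) is the number of kinases scoring below ten divided by the total number of kinases tested at that concentration.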

[1] = Pharmacokinetics following oral and intravenous delivery; assay type: in vivo, rats; conditions: rat
In short: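 Rats were dosed with the test compound orally and intravenously; the oral dose was 2 mg/kg. Serum drug levels were followed to derive oral bioavailability (%F), half-life, Cmax and clearance.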

wt Bcr-Abl-Ba/F3 = wt Bcr-Abl-Ba/F3 (Homo sapiens, UniProt P00519+P11274); assay: Cellular antiproliferative activity on wt Bcr-Abl-Ba/F3; assay type: cell-based, murine; conditions: for antiproliferative activity against wild-type Bcr-Abl (in words): Ba/F3 cells transformed with Bcr-Abl
In short: (§1)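 Murine pre-B Ba/F3 cells transformed with the Bcr-Abl oncogene were used for cellular Bcr-Abl inhibition. Transformed cells grow without interleukin-3 (IL-3). Untransformed parental Ba/F3 cells proliferate only when IL-3 is present.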

Bcr-Abl-T315I-Ba/F3 = Bcr-Abl-T315I-Ba/F3 (Homo sapiens, UniProt P00519+P11274, T315I); assay: Cellular antiproliferative activity on mutant Bcr-Abl-T315I-Ba/F3; assay type: cell-based, murine
In short: as §1

wt-Ba/F3 = assay: Cytotoxicity on wt; assay type: cell-based, murine
In short: as §1

S(10) score (kinases inhibited below a score of ten / total kinases tested) (panel of 353 kinases): 0.36
AUC (%extrapolated) ([1]; IV 1 mg/kg): 8.7%
AUC (%extrapolated) ([1]; PO 2 mg/kg): 21%
Tmax ([1]; serum, iv, 1 mg/kg): 8.4 min
Tmax ([1]; serum, po, 2 mg/kg): 66 min
SMILES: Cc1cn(-c2cc(NC(=O)c3cccc(-c4ccc5nc(NC(=O)C6CC6)sc5n4)c3)cc(C(F)(F)F)c2)cn1 [Compound 26]

SMILES: Nc1nc2ccc(-c3cccc(C(=O)Nc4cccc(C(F)(F)F)c4)c3)nc2s1 [Compound 9a]
antiproliferative activity against wild-type Bcr-Abl (in words) (wt Bcr-Abl-Ba/F3): did not display antiproliferative activity
antiproliferative activity against T315I-Bcr-Abl (in words) (Bcr-Abl-T315I-Ba/F3; Ba/F3 cells transformed with T315I-Bcr-Abl): did not display antiproliferative activity

EC50 (wt Bcr-Abl-Ba/F3; read-out: Cellular antiproliferative activity (EC50, μM) Bcr-Abl (wt), wt Bcr-Abl-Ba/F3): 0.098 µM
improvement in cellular antiproliferative activity relative to 11 against T315I-Bcr-Abl (Bcr-Abl-T315I-Ba/F3; relative to 11): ~6 fold
S(10) score (kinases inhibited below a score of ten / total kinases tested) (panel of 353 kinases): 0.10
AUC (%extrapolated) ([1]; IV 1 mg/kg): 35.3%
AUC (%extrapolated) ([1]; PO 2 mg/kg): 35%
Tmax ([1]; serum, iv, 1 mg/kg): 4.8 min
clearance ([1]; serum, iv, 1 mg/kg): 13 mL/min/kg
Tmax ([1]; serum, po, 2 mg/kg): 162 min
SMILES: CCN1CCN(Cc2ccc(NC(=O)c3cccc(-c4ccc5nc(NC(=O)C6CC6)sc5n4)c3)cc2C(F)(F)F)CC1 [Compound 22]
decrease in cytotoxicity against parental Ba/F3 cells relative to 11 (wt-Ba/F3; relative to 11): 3 fold

antiproliferative activity against wild-type Bcr-Abl (in words) (wt Bcr-Abl-Ba/F3): exceptionally potent
SMILES: CCN1CCN(Cc2ccc(NC(=O)c3ccc(C)c(-c4ccc5nc(NC(=O)C6CC6)sc5n4)c3)cc2C(F)(F)F)CC1 [Compound 27]

improved activity on wild-type Bcr-Abl (urea linkage) (wt Bcr-Abl-Ba/F3; urea linkage in place of amide): 5–10 fold
improved activity on T315I Bcr-Abl (urea linkage) (Bcr-Abl-T315I-Ba/F3; urea linkage in place of amide): 5–10 fold
SMILES: CCN1CCN(Cc2ccc(NC(=O)Nc3cccc(-c4ccc5nc(NC(=O)C6CC6)sc5n4)c3)cc2C(F)(F)F)CC1 [Compound 32]
increased cytotoxicity towards parental Ba/F3 cells (urea linkage) (wt-Ba/F3; urea linkage in place of amide): approximately 5 fold

reduction in cellular activity against T315I-Bcr-Abl compared to 22 (Bcr-Abl-T315I-Ba/F3; compared to 22): ~4 fold
SMILES: Cc1cn(-c2cc(NC(=O)Nc3cccc(-c4ccc5nc(NC(=O)C6CC6)sc5n4)c3)cc(C(F)(F)F)c2)cn1 [Compound 33]

loss of cellular activity relative to 22 (wt Bcr-Abl-Ba/F3; relative to 22, cell line not given): approximately 10 fold
SMILES: O=C(Nc1ccc(N2CCNCC2)c(C(F)(F)F)c1)c1cccc(-c2ccc3nc(NC(=O)C4CC4)sc3n2)c1 [Compound 24]
